Sampled rows, rich in hits. Any-hit rate of the full collection: about 1.1%.
Avidin bead fluor – compound fluoresces at 488/530 nm on avidin beads. compound fluorescence 488/530 nm, flow cytometry; active compounds read high. fluorescence (KMESF) at 10 µM. 220,000 compounds, 0.38% hits; in the data active means fluorescence above about 47
Pemphigus Ab inh – human desmoglein-3 autoantibody binding inhibition | 310,000 compounds, 0.48% hits | DSG3-coupled beads, scFv-anti-DSG3-GFP binding, flow cytometry; active compounds read low | binding (percent of control), % at 10 µM;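 active means binding more than 3 SD below its plate's average and above zero; inconclusive means below that plate limit but binding exactly zero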;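 further: hits lower antibody fragment binding to DSG3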
Target sequence (P32926 whole entry, looked up, the tested form may be a part): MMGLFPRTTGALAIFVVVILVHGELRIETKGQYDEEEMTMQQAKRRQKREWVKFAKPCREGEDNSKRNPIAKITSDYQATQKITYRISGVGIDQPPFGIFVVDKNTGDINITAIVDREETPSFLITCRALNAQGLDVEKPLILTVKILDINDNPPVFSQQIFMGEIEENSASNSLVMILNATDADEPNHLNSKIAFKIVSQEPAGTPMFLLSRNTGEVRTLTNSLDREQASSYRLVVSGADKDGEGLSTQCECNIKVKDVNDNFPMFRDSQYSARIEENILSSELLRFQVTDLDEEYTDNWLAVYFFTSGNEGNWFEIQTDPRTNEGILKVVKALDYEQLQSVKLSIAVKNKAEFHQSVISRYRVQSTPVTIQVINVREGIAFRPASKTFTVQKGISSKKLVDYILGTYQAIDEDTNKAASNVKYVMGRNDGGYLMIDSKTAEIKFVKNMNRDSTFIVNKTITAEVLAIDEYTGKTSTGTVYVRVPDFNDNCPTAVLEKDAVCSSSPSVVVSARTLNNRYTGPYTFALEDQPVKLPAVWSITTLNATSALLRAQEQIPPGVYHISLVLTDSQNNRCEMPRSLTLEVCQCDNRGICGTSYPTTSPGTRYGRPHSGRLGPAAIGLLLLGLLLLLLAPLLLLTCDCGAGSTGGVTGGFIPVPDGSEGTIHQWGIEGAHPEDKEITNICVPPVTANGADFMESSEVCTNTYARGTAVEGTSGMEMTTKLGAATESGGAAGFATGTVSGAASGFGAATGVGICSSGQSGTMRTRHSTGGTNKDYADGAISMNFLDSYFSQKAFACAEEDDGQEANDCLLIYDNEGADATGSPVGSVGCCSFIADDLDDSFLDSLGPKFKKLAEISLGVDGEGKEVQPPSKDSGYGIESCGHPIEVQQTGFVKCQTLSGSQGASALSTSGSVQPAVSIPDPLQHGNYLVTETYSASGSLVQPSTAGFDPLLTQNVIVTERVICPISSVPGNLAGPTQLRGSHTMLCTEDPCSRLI
Arrestin-AP2 inh – human beta-arrestin and AP2 interaction inhibition | FITC-arrestin peptide / GST-AP2 beads, flow cytometry; AP2 beta2 appendage carries R879A mutation | inhibition, % at 10 µM | 340,000 compounds, 0.31% hits;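 active means inhibition above a set limit, near 3 SD of compounds lacking own fluorescence, cut at about 54% in these data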
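system = GST-tagged AP2 beta2-adaptin appendage (R879A) on 4 µm glutathione beads | reagent = FITC-labelled arrestin peptide probe, 50 nM final | schedule = compound with beads 12 min RT, then probe 1 h RT | signal = HyperCyt-sampled flow cytometry, FL1 channel, ex 488/em 535 nm | read-out = percent response from loss of bead-bound FITC fluorescence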
GSH bead fluor – compound fluoresces at 488/530 nm on GSH beads. GSH beads flow cytometry, compound fluorescence 488/530 nm; active compounds read high. fluorescence (KMESF) at 10 µM. 190,000 compounds, 0.25% hits; in the data active means fluorescence above about 89;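 further: glutathione beads carrying GST-tagged Bcl family fusion proteins plus one bare bead set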
Each line names hits and unclear results; the compound was inactive in the other large screens.

O=C(c1ccc(Cl)cc1)C1C2C(=O)N(c3ccccc3)C(=O)C2C2CCCN21 (stereo not given)	none
CC(=NNc1ccc2ccccc2n1)c1ccccc1O	none (no result: Avidin bead fluor, GSH bead fluor)
CCC(CC)c1nnc(NC(=O)c2c(C)nn(Cc3ccccc3Cl)c2C)s1	Pemphigus Ab inh 53.4
COc1ccc(OC)c(NC(=O)NCCc2cccc(Cl)c2)c1	Pemphigus Ab inh 75.4
CSc1ccc(/C=N/NC(=O)c2ccccc2Cl)cc1	none
CC(C)NC(=O)C1CCN(Cc2cccc(Oc3ccccc3)c2)CC1	none (no result: Avidin bead fluor, GSH bead fluor)
O=C(CSc1ccc(-c2ccc(F)cc2)nn1)N1CCN(c2ccccc2)CC1	Pemphigus Ab inh 84
O=C(COC(=O)/C=C/c1cccs1)Nc1ccc(Cl)cc1F	none (no result: Avidin bead fluor, Pemphigus Ab inh, GSH bead fluor)
Cc1ccccc1-n1c(SCC(=O)N2CCN(c3ccccc3)CC2)nnc1-c1ccncc1	none
CCOc1ccc2nc(NC(=O)CS(=O)(=O)c3ccc(C)cc3)sc2c1	none
COCCNC(=O)CN(C(=O)Cn1nnc2ccccc21)c1cc(C)cc(C)c1	Avidin bead fluor 60
Cc1ccc(CCNC(=O)c2nnc(CS(=O)(=O)c3ccccc3)o2)cc1	none (no result: Avidin bead fluor, GSH bead fluor)
O=C(c1cccs1)N1CCN(CCCc2ccccc2)CC1	GSH bead fluor 263
Cc1cc(=O)n2nc(N3CCCC3C(=O)Nc3ccc(C(C)C)cc3)sc2n1 (stereo not given)	none (no result: Avidin bead fluor, GSH bead fluor)
CCS(=O)(=O)n1nc(-c2ccccc2)cc1N	none
CCOC(=O)c1nnn(-c2nonc2NC(C)=O)c1C	Pemphigus Ab inh 52
CCCc1cc(=O)oc2c(CNc3ccc(OCC)cc3)c(O)ccc12	none (no result: Avidin bead fluor, GSH bead fluor)
Cc1ccc(-n2c(C)cc(-c3csc(N)n3)c2C)cc1	none
O=C(COC(=O)Cc1ccc(F)cc1)NC1CCCCC1	none (no result: Avidin bead fluor, GSH bead fluor)
O=C(Nc1ccc(-n2cccc2)cc1)C1CC1	Pemphigus Ab inh 67.7
Fc1ccc2c(Cl)c(-c3nnc(-c4cccs4)o3)sc2c1	GSH bead fluor 255
O=C(CC1CCCC1)Nc1cccc(Br)c1	none (no result: Avidin bead fluor, GSH bead fluor)
O=C(Nc1cccc(-n2cnnn2)c1)c1ccc(Cl)cc1Cl	none (no result: Avidin bead fluor, GSH bead fluor)
Cc1cccc(Cn2ccc(-c3ccc(Cl)cc3)c(C#N)c2=O)c1	none
COc1ccc(-c2nnn(Cc3nn[nH]n3)n2)cc1OC	GSH bead fluor 280 (no result: Pemphigus Ab inh)
COc1ccc2c(c1)c(N=NC(N)=S)c(O)n2CC(=O)c1ccccc1	Pemphigus Ab inh 59 (no result: Avidin bead fluor, GSH bead fluor)
CSc1ccc(C2(O)Cc3cccc[n+]3C2c2ccccc2)cc1 (stereo not given)	none (no result: GSH bead fluor)
CCCC(C(=O)Nc1ccc(S(=O)(=O)N2CCCC2)cc1)c1ccccc1 (stereo not given)	none (no result: Avidin bead fluor, GSH bead fluor)
Cn1c2ccccc2c2c(C(=O)N3CCN(C(=O)c4ccco4)CC3)cn(C3CCCCC3)c(=O)c21	GSH bead fluor 149
COc1cc(O)c(C(CCN2CCOCC2)c2cc(OC)c(OC)c(OC)c2)c(OC)c1 (stereo not given)	none (no result: GSH bead fluor)
COc1cc(NC(=O)C2CC(c3ccc(Cl)cc3)=NO2)cc(OC)c1OC (stereo not given)	Pemphigus Ab inh 63.0 (no result: Avidin bead fluor, GSH bead fluor)
CN(C)CCNc1nc2c(c(=O)[nH]c(=O)n2C)n1CCOc1ccccc1	Pemphigus Ab inh 81.0 (no result: Avidin bead fluor, GSH bead fluor)
CCOc1ccc(NC(=S)Nc2ccc(OC(F)(F)F)cc2)cc1	GSH bead fluor 146
CNC(=S)N1N=C(c2ccc(Br)cc2)CC1c1ccc(Br)cc1 (stereo not given)	Avidin bead fluor 48
CCOc1ccc2nc(NCCNC(=O)C(C)C)c(C)cc2c1	Avidin bead fluor 61
CCc1ccc(CNC(=O)CCC(=O)n2ncc3cc(C)ccc32)cc1	Pemphigus Ab inh 76.8 (no result: Avidin bead fluor, GSH bead fluor)
Cc1nc(-c2ccc(S(=O)(=O)Nc3cccc(Cl)c3)cc2)co1	Pemphigus Ab inh 59.2 (no result: Avidin bead fluor, GSH bead fluor)
O=C(CSc1nnc(-c2ccncc2)o1)Nc1ccccc1Cl	Avidin bead fluor 130
O=C(O)C1Nc2c(O)cccc2C2C=CCC12 (stereo not given)	Pemphigus Ab inh 83.0
Cc1ccc(/C=N/NC(=O)c2nnn(-c3nonc3N)c2CSc2ccccc2)o1	none (no result: Avidin bead fluor, GSH bead fluor)
CCOC(=O)C1=C(C)OC(N)=C(C(=O)OCC)C1c1ccncc1 (stereo not given)	GSH bead fluor 244
O=C(O)c1ccccc1NS(=O)(=O)c1cccc(-n2sc3ccccc3c2=O)c1	Pemphigus Ab inh 46 (no result: Avidin bead fluor, GSH bead fluor)
COc1cc2c3c(c1OC)C1(C=CC(=O)C=C1)CC3N(C(=O)c1ccccc1)CC2 (stereo not given)	Avidin bead fluor 120
COc1ccc(C2(c3ccc(OC)cc3)NC(=O)N(CC(=O)Nc3ccc(N4CCOCC4)cc3)C2=O)cc1	Pemphigus Ab inh 3.0 (no result: Avidin bead fluor, GSH bead fluor)
COCCNC(=O)C1c2ccccc2C(=O)N(CCOC)C1c1ccc(F)cc1 (stereo not given)	Avidin bead fluor 48 (no result: Pemphigus Ab inh)
C=CC[C@]12C[C@@H](OC)C(=O)C=C1O[C@@H](c1ccc(OC)c(OC)c1)[C@H]2C	none (no result: Avidin bead fluor, GSH bead fluor)
CCOC(=O)c1c(C)nc2c(c1-c1ccccc1)C(=O)c1ccccc1-2	none
CC(C)(CNS(=O)(=O)c1ccc(F)cc1)CNS(=O)(=O)c1ccc(F)cc1	Avidin bead fluor 51 (no result: Pemphigus Ab inh)
CC1CCN(C(c2ccc(N(C)C)cc2)c2nnnn2Cc2ccc(F)cc2)CC1 (stereo not given)	GSH bead fluor 251
O=C(CN(C1CC1)S(=O)(=O)c1ccc(S(=O)(=O)N2CCCCCC2)cc1)Nc1ccccc1	none
COc1ccc(CNC(=O)CN(CC2CCCO2)C(=O)CNS(=O)(=O)c2ccccc2)cc1 (stereo not given)	Avidin bead fluor 171
N=c1c2c(-c3ccccc3)c(-c3ccccc3)n(Cc3ccco3)c2ncn1Cc1ccccc1	none
C/C(CC(=O)Nc1ccccc1C#N)=N\NC(=O)c1ccncc1	none (no result: Avidin bead fluor, GSH bead fluor)
COc1cc(OC)c(/C=N/NC(=O)c2ccncc2)cc1Br	none
C[C@H]1COC(=O)[C@@H](Cc2ccc(F)cc2)CC/C=C/C[C@@H](CC(=O)N(CCO)Cc2ccccc2)C(=O)N1	Pemphigus Ab inh 80.1 (no result: Avidin bead fluor, Arrestin-AP2 inh, GSH bead fluor)
CCOC(=O)C1=C(Cc2ccc(OC)cc2)C(=O)c2ccccc2C1=O	Arrestin-AP2 inh 55
Cc1cccc(NC(=O)NNC(=O)COc2ccc(Cl)cc2)c1	none
Cc1cccc(-c2c3c(=O)n(C)c(=O)n(C)c3cn2CC2CCCO2)c1 (stereo not given)	GSH bead fluor 261
CC1Cc2ccccc2N1C(=O)CSc1nnnn1C (stereo not given)	GSH bead fluor 251
O=C(c1ccccc1)N(C(=O)c1ccccc1)N1CCCC1	none (no result: Avidin bead fluor, GSH bead fluor)
COc1cc(-c2nc3oc4ccccc4c(=O)c3c(=O)n2Cc2ccco2)cc(OC)c1OC	Avidin bead fluor 49
Cc1ccc(C(=O)N/C(=C\c2ccco2)C(=O)NCCCN2CCOCC2)cc1C	none (no result: Avidin bead fluor, Pemphigus Ab inh, GSH bead fluor)
COc1ccc(-c2cn3ccc4ccccc4c3n2)cc1	Pemphigus Ab inh 86.3
CN1CCN(CCC(=O)Nc2ccc(Br)cc2)CC1	none
Cc1cc2ccccc2n1CCNC(=O)COc1ccccc1	Pemphigus Ab inh 65
CC(C)(C)SCCNC(=O)CN(c1ccccc1)S(=O)(=O)c1ccc(F)cc1	Pemphigus Ab inh 5.2
OCC#CCSc1nnc(-c2ccncc2)o1	GSH bead fluor 251
CCOC(=O)c1nn(-c2ccccc2)c(=O)cc1SC(C)CC (stereo not given)	Avidin bead fluor 100

Source: PubChem BioAssay (NMMLSC)
